From ChEMBL document CHEMBL1629676, “Inhibitory and bactericidal activities of daptomycin, vancomycin, and teicoplanin against methicillin-resistant Staphylococcus aureus isolates collected from 1985 to 2007” (2009) come the findings set out here.

Molecules are shown by their SMILES. ≈ marks a conversion by molar mass, not a printed value.

Experiment [1] relates to Staphylococcus aureus. Nature of the experiment: Antimicrobial activity against methicillin-resistant Staphylococcus aureus by broth dilution assay. It is filed as functional. A general note: Dilution methods test growth across graded concentrations, often in twofold steps.
Experiment [2] has as its system Staphylococcus aureus. The experiment in a line: Antimicrobial activity against methicillin-resistant Staphylococcus aureus assessed as >=3log10 CFU/ml reduction in bacterial growth after 24 to 48 hrs by CLSI method. In kind it is functional. In outline:
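MBC per CLSI: entire 0.1 ml from the MIC well and from wells 4 dilutions above the MIC spread on blood agar, dried 20 min, then spread evenly; incubated 35 to 37°C for 24 to 48 h. MBC taken as the lowest dilution giving ≥99.9% (≥3-log10 CFU/ml) reduction versus the growth control count.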

In the experiment with Staphylococcus aureus [1], `CN[C@H](CC(C)C)C(=O)N[C@H]1C(=O)N[C@@H](CC(N)=O)C(=O)N[C@H]2C(=O)N[C@H]3C(=O)N[C@H](C(=O)N[C@H](C(=O)O)c4cc(O)cc(O)c4-c4cc3ccc4O)[C@H](O)c3ccc(c(Cl)c3)Oc3cc2cc(c3O[C@@H]2O[C@H](CO)[C@@H](O)[C@H](O)[C@H]2O[C@H]2C[C@](C)(N)[C@H](O)[C@H](C)O2)Oc2ccc(cc2Cl)[C@H]1O` [VANCOMYCIN] came in with an MIC50 of 1 µg/mL (≈ 0.69 µM) and an MIC90 of 1 µg/mL (≈ 0.69 µM). Besides, in the experiment on Staphylococcus aureus [2], the MBC50 came out at 1 µg/mL (≈ 0.69 µM) and the MBC90 was found to be 1 µg/mL (≈ 0.69 µM).
In the experiment on Staphylococcus aureus [1], `CC(=O)N[C@@H]1[C@H](Oc2c3cc4cc2Oc2ccc(cc2Cl)[C@@H](O[C@@H]2O[C@@H](CO)[C@@H](O)[C@H](O)[C@@H]2NC(C)=O)[C@@H]2NC(=O)[C@H](NC(=O)[C@@H]4NC(=O)[C@H]4NC(=O)[C@@H](Cc5ccc(c(Cl)c5)O3)NC(=O)[C@H](N)c3ccc(O)c(c3)Oc3cc(O)cc4c3)c3ccc(O)c(c3)-c3c(O[C@H]4O[C@H](CO)[C@@H](O)[C@@H](O)[C@@H]4O)cc(O)cc3[C@@H](C(=O)O)NC2=O)O[C@@H](CO)[C@@H](O)[C@@H]1O` gave an MIC50 of 1 µg/mL (≈ 0.566 µM) and an MIC90 of 1 µg/mL (≈ 0.566 µM). In addition, in the experiment with Staphylococcus aureus [2], the MBC50 came to 2 µg/mL (≈ 1.13 µM) and the MBC90 is 32 µg/mL (≈ 18.1 µM).
In the experiment with Staphylococcus aureus [1], `CCCCCCCCCC(=O)N[C@@H](Cc1c[nH]c2ccccc12)C(=O)N[C@H](CC(N)=O)C(=O)N[C@@H](CC(=O)O)C(=O)N[C@@H]1C(=O)NCC(=O)N[C@@H](CCCN)C(=O)N[C@@H](CC(=O)O)C(=O)N[C@H](C)C(=O)N[C@@H](CC(=O)O)C(=O)NCC(=O)N[C@H](CO)C(=O)N[C@@H]([C@H](C)CC(=O)O)C(=O)N[C@@H](CC(=O)c2ccccc2N)C(=O)O[C@@H]1C` displayed an MIC50 of 0.5 µg/mL (≈ 0.309 µM) and an MIC90 of 0.5 µg/mL (≈ 0.309 µM). In the experiment with Staphylococcus aureus [2], the MBC50 stood at 0.5 µg/mL (≈ 0.309 µM) and the MBC90 came out at 1 µg/mL (≈ 0.617 µM).

As a reminder, the MIC50 is the lowest concentration that inhibits either 50% of growth or 50% of the strains tested, depending on the study. Low readings indicate higher susceptibility, high ones lower susceptibility. One may read the MIC90 as an inhibitory concentration at the 90% level, which refers to growth in some studies and to a panel of isolates in others. A lower MIC90 goes with greater potency.
